# Laboratory results as given in ChEMBL document CHEMBL1138520, “Molecular and conformational determinants of pituitary adenylate cyclase-activating polypeptide (PACAP) for activation of the PAC1 receptor” (J Med Chem, 2009).
# Where a SMILES comes first, the peptide text is derived from it. [ ]: non-standard residue; d: D form. Cha = N[C@@H](CC1CCCCC1)C(=O)O
# Legend:
# [1] = molecular target: T1, Pituitary adenylate cyclase-activating polypeptide type I receptor (Homo sapiens, UniProt P41586); assay: Agonist activity at human recombinant PAC1 receptor expressed in CHO cells assessed as PACAP38-induced calcium mobilization by FLIPR assay; type: functional, cell-based
# In short: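 CHO cells stably expressing recombinant human PAC1, plated 24 h before assay, loaded with fluo-4 AM for 60 min at 37 °C in the dark, then rinsed into HBSS for 15 min at 37 °C. EC50 and efficacy came from nonlinear regression; 4-10 independent assays in duplicate.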
# Target sequence in this assay (P41586 whole entry): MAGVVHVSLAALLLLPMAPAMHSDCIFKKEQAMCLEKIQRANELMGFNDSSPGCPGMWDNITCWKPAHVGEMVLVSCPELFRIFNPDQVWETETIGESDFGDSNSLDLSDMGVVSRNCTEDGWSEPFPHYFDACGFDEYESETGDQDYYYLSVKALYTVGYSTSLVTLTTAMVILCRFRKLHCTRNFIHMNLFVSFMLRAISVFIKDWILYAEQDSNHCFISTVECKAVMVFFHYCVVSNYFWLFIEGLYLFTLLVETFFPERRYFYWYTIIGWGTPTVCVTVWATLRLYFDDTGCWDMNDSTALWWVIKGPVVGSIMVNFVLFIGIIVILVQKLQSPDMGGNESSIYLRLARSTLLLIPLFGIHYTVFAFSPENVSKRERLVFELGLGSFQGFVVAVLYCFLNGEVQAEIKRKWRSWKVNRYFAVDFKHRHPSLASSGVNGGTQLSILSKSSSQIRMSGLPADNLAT
# [2] = molecular target: T1, Pituitary adenylate cyclase-activating polypeptide type I receptor; assay: Agonist activity at human recombinant PAC1 receptor expressed in CHO cells assessed as PACAP38-induced calcium mobilization by FLIPR assay relative to PACAP38; type: functional, cell-based
# In short: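 CHO cells stably expressing recombinant human PAC1, plated 24 h before assay, loaded with fluo-4 AM for 60 min at 37 °C in the dark, then rinsed into HBSS for 15 min at 37 °C. Peptide was added 18 s into a 150 s read (ex 480/em 525 nm), at final concentrations of 1 × 10-12 to 1 × 10^-5 M. Response was normalised to 1 × 10^-5 M PACAP38 on each plate. EC50 and efficacy came from nonlinear regression; 4-10 independent assays in duplicate.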
# Target sequence in this assay (P41586 21-468 limits assumed): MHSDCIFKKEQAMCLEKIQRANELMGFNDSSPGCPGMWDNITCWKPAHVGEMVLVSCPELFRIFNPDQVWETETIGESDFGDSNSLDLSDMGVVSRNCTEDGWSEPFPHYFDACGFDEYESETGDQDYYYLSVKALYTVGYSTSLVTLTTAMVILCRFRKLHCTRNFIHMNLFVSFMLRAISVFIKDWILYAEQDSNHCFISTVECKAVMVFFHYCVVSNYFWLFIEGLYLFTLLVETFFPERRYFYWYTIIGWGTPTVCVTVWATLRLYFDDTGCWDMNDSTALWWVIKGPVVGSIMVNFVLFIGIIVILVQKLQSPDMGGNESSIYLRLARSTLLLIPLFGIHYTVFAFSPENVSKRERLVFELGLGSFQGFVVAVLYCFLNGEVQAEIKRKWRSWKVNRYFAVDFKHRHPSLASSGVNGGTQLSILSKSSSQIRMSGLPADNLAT
# [3] = molecular target: T1, Pituitary adenylate cyclase-activating polypeptide type I receptor; assay: Displacement of [125I]Ac-PACAP27 from human recombinant PAC1 receptor expressed in CHO cells by gamma- counter; type: cell-based
# Target sequence in this assay (P41586 whole entry): as the sequence (P41586 whole entry) above
EC50 [1] [nM],Emax [2] [%],IC50 [3] [nM],Compound
1810,34.5,1770,CC[C@H](C)[C@@H](C(=O)N[C@@H](Cc1ccccc1)C(=O)N[C@H](C(=O)N[C@@H](CC(=O)O)C(=O)N[C@@H](CO)C(=O)N[C@@H](Cc1ccc(O)cc1)C(=O)N[C@@H](CO)C(=O)N[C@@H](CCCNC(=N)N)C(=O)N[C@@H](Cc1ccc(O)cc1)C(=O)N[C@@H](CCCNC(=N)N)C(=O)N[C@@H](CCCCN)C(=O)N[C@@H](CCC(N)=O)C(=O)N[C@@H](CCSC)C(=O)N[C@@H](C)C(=O)N[C@H](C(=O)N[C@@H](CCCCN)C(=O)N[C@@H](CCCCN)C(=O)N[C@@H](Cc1ccc(O)cc1)C(=O)N[C@@H](CC(C)C)C(=O)N[C@@H](C)C(=O)N[C@@H](C)C(=O)N[C@H](C(=O)N[C@@H](CC(C)C)C(N)=O)C(C)C)C(C)C)[C@@H](C)O)N(C)C(=O)CNC(=O)[C@H](CC(=O)O)NC(=O)[C@H](CO)NC(=O)[C@@H](N)Cc1cnc[nH]1
2.6,97.7,6.6,CC[C@H](C)[C@H](NC(=O)CNC(=O)[C@H](CC(=O)O)NC(=O)[C@H](CO)NC(=O)[C@@H](N)Cc1cnc[nH]1)C(=O)N[C@@H](CC1CCCCC1)C(=O)N[C@H](C(=O)N[C@@H](CC(=O)O)C(=O)N[C@@H](CO)C(=O)N[C@@H](Cc1ccc(O)cc1)C(=O)N[C@@H](CO)C(=O)N[C@@H](CCCNC(=N)N)C(=O)N[C@@H](Cc1ccc(O)cc1)C(=O)N[C@@H](CCCNC(=N)N)C(=O)N[C@@H](CCCCN)C(=O)N[C@@H](CCC(N)=O)C(=O)N[C@@H](CCSC)C(=O)N[C@@H](C)C(=O)N[C@H](C(=O)N[C@@H](CCCCN)C(=O)N[C@@H](CCCCN)C(=O)N[C@@H](Cc1ccc(O)cc1)C(=O)N[C@@H](CC(C)C)C(=O)N[C@@H](C)C(=O)N[C@@H](C)C(=O)N[C@H](C(=O)N[C@@H](CC(C)C)C(=O)NCC(=O)N[C@@H](CCCCN)C(=O)N[C@@H](CCCNC(=N)N)C(=O)N[C@@H](Cc1ccc(O)cc1)C(=O)N[C@@H](CCCCN)C(=O)N[C@@H](CCC(N)=O)C(=O)N[C@@H](CCCNC(=N)N)C(=O)N[C@H](C(=O)N[C@@H](CCCCN)C(=O)N[C@@H](CC(N)=O)C(=O)N[C@@H](CCCCN)C(N)=O)C(C)C)C(C)C)C(C)C)[C@@H](C)O (H-HSDGI[Cha]TDSYSRYRKQMAVKKYLAAVLGKRYKQRVKNK-NH2)
0.7,110,6.5,CC[C@H](C)[C@H](NC(=O)CNC(=O)[C@H](CC(=O)O)NC(=O)[C@H](CO)NC(=O)[C@@H](N)Cc1cnc[nH]1)C(=O)N[C@@H](Cc1cccc2ccccc12)C(=O)N[C@H](C(=O)N[C@@H](CC(=O)O)C(=O)N[C@@H](CO)C(=O)N[C@@H](Cc1ccc(O)cc1)C(=O)N[C@@H](CO)C(=O)N[C@@H](CCCNC(=N)N)C(=O)N[C@@H](Cc1ccc(O)cc1)C(=O)N[C@@H](CCCNC(=N)N)C(=O)N[C@@H](CCCCN)C(=O)N[C@@H](CCC(N)=O)C(=O)N[C@@H](CCSC)C(=O)N[C@@H](C)C(=O)N[C@H](C(=O)N[C@@H](CCCCN)C(=O)N[C@@H](CCCCN)C(=O)N[C@@H](Cc1ccc(O)cc1)C(=O)N[C@@H](CC(C)C)C(=O)N[C@@H](C)C(=O)N[C@@H](C)C(=O)N[C@H](C(=O)N[C@@H](CC(C)C)C(N)=O)C(C)C)C(C)C)[C@@H](C)O
